Screening results as filed in PubChem.
Sampled rows, rich in hits. Any-hit rate of the full collection: about 5.8%.
RBBP9 inhibitor = inhibitors of human serine hydrolase RBBP9. O75884. recombinant RBBP9, FP-Rh probe fluorescence polarization. inhibition, % at 7.94 µM. actives 0.2% (n = 220,000);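 active = inhibition above the campaign mean of all tested compounds plus 3 SD, cut at about 14% in these data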;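 note: plate controls were DMSO wells with RBBP9 for no effect and wells lacking RBBP9 protein for full effect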
Target sequence (O75884 whole entry, looked up): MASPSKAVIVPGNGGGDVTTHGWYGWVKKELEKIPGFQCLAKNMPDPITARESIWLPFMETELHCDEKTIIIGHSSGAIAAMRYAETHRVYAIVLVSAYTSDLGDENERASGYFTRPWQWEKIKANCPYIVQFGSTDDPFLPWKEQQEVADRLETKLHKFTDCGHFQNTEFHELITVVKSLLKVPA
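Measured by – fluorescence polarization · Test system – RBBP9 protein · Input – 2.5 µM RBBP9 dispensing solution, before mixing · Measure – percent inhibition from mP, scaled between DMSO and no-protein wells · Benchmarks – DMSO-treated enzyme wells and wells lacking RBBP9 · Times – preincubation 30 min plus labeling 45 min at 25 °C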
KCC2 mod = KCC2 (human) Cl- transport modulation. Q9H2X9. KCC2 cells, thallium flux FluoZin-2 fluorescence. B-score of Tl+ flux slope (higher = more flux/activation; lower = inhibition) at 10 µM. actives 2.2% (n = 190,000). AID 1456;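 active = thallium flux slope and its plate-corrected score both differing from the plate sample mean at a set confidence after two filtering rounds, in either direction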;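 note: slope of fluorescence scaled to starting intensity during 10 to 20 s after thallium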
14-3-3 Bad inh = disrupts binding of bovine 14-3-3 zeta to phospho-Bad peptide; P63103; actives 0.71% (n = 220,000); TR-FRET 14-3-3zeta/Dy647-pBad peptide displacement, 1 h; inhibition, % at 21.7 µM;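 active = inhibition above about 70%, limit read from the data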;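 note: 0% = full 14-3-3 plus peptide FRET controls and 100% = background without 14-3-3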
ROMK mod = modulates human ROMK potassium channel activity. Tet-inducible ROMK, thallium flux fluorescence; actives lie on both sides. B-score at 10 µM. actives 2% (n = 130,000);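 active = signal ratio slope over the read window, or its plate-corrected B-score, at least 3 SD from the plate mean, either direction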;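 note: B-score of the F/F0 ratio slope over 7 to 12 s after thallium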
Target sequence (P48048 whole entry, looked up): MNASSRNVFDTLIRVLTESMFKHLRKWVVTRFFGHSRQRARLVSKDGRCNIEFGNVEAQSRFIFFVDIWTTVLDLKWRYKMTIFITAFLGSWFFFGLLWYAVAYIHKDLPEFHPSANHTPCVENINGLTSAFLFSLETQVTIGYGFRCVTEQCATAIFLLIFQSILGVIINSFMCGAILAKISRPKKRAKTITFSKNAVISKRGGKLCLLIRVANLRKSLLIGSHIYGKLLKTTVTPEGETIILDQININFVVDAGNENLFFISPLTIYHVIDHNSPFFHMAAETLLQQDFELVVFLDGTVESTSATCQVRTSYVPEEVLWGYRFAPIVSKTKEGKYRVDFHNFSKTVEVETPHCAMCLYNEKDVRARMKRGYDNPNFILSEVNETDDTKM
WT yeast gro inh = growth inhibition of WT yeast, mitochondrial fusion screen. mitochondrial fusion phenotypic screen, WT strain. inhibition, % at 10 µM. actives 2.1% (n = 190,000); in the data active = inhibition above about 58%; tested in S. cerevisiae
p47phox inh = inhibitors of human p47phox binding | P14598 | p47phox/p22phox peptide binding, fluorescence polarization, 2 h | inhibition, % at 24.7 µM | actives 0.53% (n = 220,000) | AID 1274;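 active = inhibition above about 30%, limit read from the data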;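 note: 0% = p47phox with labelled peptide and 100% = labelled peptide alone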
Active calls of the source: *; nt = no result given; [ ] = remark or other dose.

SMILES | RBBP9 inhibitor | KCC2 mod | 14-3-3 Bad inh | ROMK mod | WT yeast gro inh | p47phox inh
CC(C)(C)C1CCc2c(sc(NC(=O)c3cccs3)c2C(=O)N2CCCCC2)C1 (centres undefined) | 1 | nt | -2 | nt | 62* | -20
CCOC(=O)c1sc2nc(C)n(N)c(=O)c2c1C | 6 | 0.69 | 2 | 1.5 | 8 | -11
O=C(O)C1Nc2c(O)cc(Cl)c([N+](=O)[O-])c2C2C=CCC12 (centres undefined) | 7 | -1.6 | 97* | 2.1 | 13 | 22
CCOC(=O)Nc1nn(-c2ccc(C)cc2)c(=O)c(C#N)c1C | 3 | -0.32 | -9 | -0.41 | -34 | -10
O=C(NC1CC1)C1=C[C@@H](c2c[nH]c3ccccc23)C[C@@H](OCc2ccc(CO)cc2)O1 | nt | -1.8 | -6 | nt | nt | -5
CC(C)c1ccc(CN2CCC(C(=O)NCc3cccnc3)CC2)cc1 | -5 | -0.37 | 74* | 0.052 | 3 | -1
COc1cccc(NC(=S)NCCC(c2ccccc2)c2ccccc2)c1 | -9 | 0.63 | -9 | nt | 76* | -8
CC1(C)CC(=O)c2cnc(N3CCc4ccccc43)nc2C1 | -10 | -0.4 | 0 | -0.12 | nt | -3
Cc1ccc(OC(=O)COc2ccccc2C)c(-n2nc3ccccc3n2)c1 | -4 | nt | -6 | 0.37 | 19 | -6
Cc1ccccc1SC1CCN(Cc2nc(C3CC3)no2)CC1 | -6 | -0.3 | -6 | 0.45 | 5 | -6
CC1=NN(c2ccccc2)C(=O)C1C(=O)c1ccc(Cl)cc1 (centres undefined) | -12 | 7.8* | 64 | nt | 9 | -1
CCC(c1nnnn1CCOC)N(Cc1ccc(C)cc1)Cc1cc2cc(OC)ccc2[nH]c1=O (centres undefined) | -10 | -3.1* | -12 | nt | -8 | -9
S=C(Nc1cccc2ccccc12)NC1CCCCC1 | 4 | -0.0035 | -8 | -0.63 | 75* | 3
Cc1cc(NC(=O)CSc2nc3c(sc4ccccc43)c(=O)n2CCc2ccccc2)n[nH]1 | -1 | 1.1 | 13 | 0.55 | 0 | 32*
OC(CNCC(c1ccc(Cl)cc1Cl)c1c[nH]c2ccccc12)c1ccccc1 (centres undefined) | 2 | 1.7 | -2 | -0.16 | 98 | -14
Cc1ccc(Nc2nc(N)c([N+](=O)[O-])c(NCc3ccco3)n2)cc1C | -5 | -0.53 | 4 | 0.27 | 72* | -33
COc1ccc([N+](=O)[O-])cc1NC(=O)c1cn(-c2ccc(C)c(C)c2)c(=O)c2ccccc12 | -4 | -0.073 | -15 | 0.012 | 1 | -10
COc1cccc(N/C(C)=C/C(=O)c2ccc(Br)cc2)c1 | -7 | 1.5 | 2 | -0.039 | 65* | -18
Cc1cc(C(=O)NNS(=O)(=O)c2ccc(C(C)(C)C)cc2)nn1C(C)(C)C | -1 | 0.14 | 2 | -0.66 | nt | 2
CCc1cccc(N(C)C(N)=Nc2cccc3ccccc23)c1 | nt | -0.35 | -3 | nt | nt | -1
C/C=C(/C(=C/C)c1ccc(O)cc1)c1ccc(O)cc1 | -3 | -1.2 | 7 | nt | 63* | -13
CC(C)(C)c1ccc(-c2nnc(SCC(=O)c3ccc4c(c3)OCCO4)o2)cc1 | -11 | -0.9 | 87* | nt | -1 | -9
Cn1c(N)c(C(=O)COC(=O)c2ccc3c(c2)C(=O)N(c2ccc(Cl)cc2)C3=O)c(=O)n(C)c1=O | -1 | -0.42 | 46 | -0.37 | -8 | 8
Cc1cccn2c(=O)c(/C=C(\C#N)S(=O)(=O)c3ccccc3)c(Oc3ccc(Cl)cc3)nc12 | -4 | 0.18 | -14 | nt | 60* | -26
Fc1ccc(NC(=S)Nc2ccccc2N2CCOCC2)cc1Cl | 4 | -0.3 | -8 | -0.28 | 61* | 1
SMILES | RBBP9 inhibitor | KCC2 mod | 14-3-3 Bad inh | ROMK mod | WT yeast gro inh | p47phox inh
Cc1ccc(Cl)cc1NC(C#N)c1ccccc1 (centres undefined) | -3 | 0.25 | -5 | -0.039 | nt | -7
COc1ccc(NC(=S)NC2CCCCC2)cn1 | -5 | -0.002 | -9 | 1.4 | 7 | 1
COc1ccccc1NC(=O)CC1C(=O)Nc2ccccc2N1C(=O)c1ccccc1 (centres undefined) | -7 | 0.47 | 8 | 0.054 | 8 | 6
Cc1ccc(C(=O)COC(=O)c2cc(=O)[nH]c3ccccc23)cc1C | -12 | 0.37 | -15 | -0.23 | 2 | -40
Cc1cccc(-n2c(O)c(/C=N/NC(=O)c3ccccc3Cl)c3ccccc3c2=O)n1 | 0 | -0.23 | 3 | nt | -1 | 5
Cc1cccc(C(=O)Nc2nnc(-c3ccncc3)o2)c1 | -5 | 0.7 | 1 | -0.35 | -10 | -1
O=C(c1ccc(Cn2c(=S)[nH]c3ccccc3c2=O)cc1)N1CCN(c2ccccn2)CC1 | -7 | -1.3 | -13 | 0.5 | 9 | -7
COc1ccc(C2CC(c3ccccc3)=NN2C(=O)COC(=O)c2cccnc2)cc1 (centres undefined) | -6 | -3.4 | 39 | nt | 47 | -56
O=C(c1cccc(COc2ccc(Cl)cc2Cl)c1)N1CCN(c2ccccn2)CC1 | -8 | -1.4 | 3 | nt | 77* | 5
CSc1ccccc1NC(=O)CN(C)Cc1cccc(Cl)c1 | -3 | -0.87 | 72* | -0.17 | 21 | 3
O=C(CSc1nnc(SCC(=O)c2ccco2)s1)c1ccco1 | 0 | -1.3 | -2 | 0.7 | 10 | -4
COC(=O)c1ccc(C(=O)NC(=S)Nc2nc3c(s2)CCCC3)cc1 | -8 | 25* | -3 | nt | 29 | -19
O=C(Nc1cc(Cl)cc(Cl)c1)N1CCCC1 | -4 | 0.19 | -6 | nt | nt | -19
COc1ccc(C(C)(C)C)cc1NC(=O)c1ccoc1C | 2 | nt | -3 | nt | 65* | 0
Cc1cccc(OCCCCCn2ccnc2)c1C | -2 | -0.81 | -8 | nt | 67* | 8
Cc1cc(C)c(C#N)c(Oc2ccccc2Br)n1 | -10 | -2.7 | -11 | 0.13 | -3 | -12
CCS(=O)(=O)N1CCN(C(C)CCc2ccccc2)CC1 (centres undefined) | -6 | -0.23 | 70* | 0.23 | 4 | 1
CSc1nnc2c3cc(C)ccc3n(Cc3ccccc3)c2n1 | -1 | -0.058 | 88*[fluorescence artefact?] | nt | 5 | 23
Cc1cc(C)c2c(N)c(C(=O)c3ccc(Cl)c(Cl)c3)sc2n1 | -5 | 1.4 | 82* | -0.47 | 11 | 14
CC(=O)NC(Cc1ccc(O)cc1)C(=O)NN (centres undefined) | 4 | -0.22 | -5 | 1.3 | -15 | -4
O=C(Nc1ccccc1)C1=C[C@@H](c2ccccc2)C[C@@H](OCc2ccc(CO)cc2)O1 | -2 | -0.79 | -2 | nt | -2 | -27
COc1cc(NC(=O)Cn2ccsc2=N)cc(OC)c1 | -3 | 1.4 | 11 | nt | nt | 4
CS(=O)(=O)N(CC(=O)NCc1ccc2c(c1)OCO2)c1cccc(Cl)c1 | -11 | -0.43 | 4 | -0.71 | 2 | 0
CCN(C(=S)NC(=O)c1ccccc1Br)C1CCCCC1 | -6 | 63* | -13 | 6.9* | 41 | -4
COc1ccc(C(=O)NNC(=S)NC(=O)/C=C/c2cccs2)cc1 | -2 | 13* | -28 | 3.7* | 8 | -22
CCOC(=O)c1ccc2ncc(C(=O)OCC)c(NCc3ccco3)c2c1 | -1 | -0.022 | -5 | 3.3* | -6 | -8
O=c1[nH][nH]c(-c2ccccc2)c1C=Nc1ccccc1 | 2 | 1.4 | -1 | nt | 80* | 4
